# High-throughput results as filed in PubChem.
# LEDGF integ inh: blocks HIV-1 LEDGF/p75-dependent DNA integration | TR-FRET IN-LEDGF/p75 DNA integration, Eu/Cy5 | inhibition, % at 3.7 µM | hit rate 0.64% among 370,000;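 active = inhibition above the screen-wide mean plus 3 SD, cut at about 13% in these data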;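 also: signal is the Cy5 over europium emission ratio at 671 and 618 nm; 0% = plate median of compound wells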
# Rin1-Abl PPI inh: inhibitors of human Rin1-Abl protein interaction | hit rate 0.4% among 360,000 | AID 588664 | TR-FRET Rin1/Abl binding, biochemical | P00519+Q13671 | inhibition, % at 7.35 µM; in the data active = inhibition above about 5%, passing the limit was not always enough
# TDP2 inh: blocks human TDP2 phosphodiesterase activity. O95551. recombinant TDP2, T5PNP hydrolysis, p-nitrophenol absorbance 415 nm. inhibition, % at 12.8 µM. hit rate 0.34% among 370,000;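 active = inhibition above the mean of all tested compounds plus 3 SD, set per campaign, cut at about 25% in these data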;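 also: 0% = DMSO with enzyme and 100% = buffer with substrate but no TDP2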
#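 test system = human TDP2 enzyme | input = TDP2 enzyme at 120 nM final | medium = 50 mM Tris-HCl pH 7.5 with Mg2+, KCl, DTT, BSA | also added = T5PNP substrate, 5 mM | times = 2 h at 37 °C | technique = epi absorbance | benchmarks = high control without enzyme, low control DMSO plus TDP2 | replication = each compound tested once, singlicate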
# MBD2 inh: blocks human MBD2 binding to methylated DNA; Q9UBB5; hit rate 0.31% among 370,000; inhibition, % at 4.4 µM; TR-FRET, MBD2 binding to methylated oligonucleotide; in the data active = inhibition above about 13%
# UHRF1 MBD2 ctr: UHRF1 methyl-DNA binding inhibition; hit rate 0.75% among 370,000; UHRF1 binding to methylated oligo, TR-FRET; inhibition, % at 4.4 µM; Q96T88; in the data active = inhibition above about 21%;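 also: UHRF1 SRA domain binding a hemimethylated CpG hairpin DNA probe; 0% = median of test compound wells and 100% = reference inhibitor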
# Target sequence (Q96T88 whole entry, looked up, the tested form may be a part): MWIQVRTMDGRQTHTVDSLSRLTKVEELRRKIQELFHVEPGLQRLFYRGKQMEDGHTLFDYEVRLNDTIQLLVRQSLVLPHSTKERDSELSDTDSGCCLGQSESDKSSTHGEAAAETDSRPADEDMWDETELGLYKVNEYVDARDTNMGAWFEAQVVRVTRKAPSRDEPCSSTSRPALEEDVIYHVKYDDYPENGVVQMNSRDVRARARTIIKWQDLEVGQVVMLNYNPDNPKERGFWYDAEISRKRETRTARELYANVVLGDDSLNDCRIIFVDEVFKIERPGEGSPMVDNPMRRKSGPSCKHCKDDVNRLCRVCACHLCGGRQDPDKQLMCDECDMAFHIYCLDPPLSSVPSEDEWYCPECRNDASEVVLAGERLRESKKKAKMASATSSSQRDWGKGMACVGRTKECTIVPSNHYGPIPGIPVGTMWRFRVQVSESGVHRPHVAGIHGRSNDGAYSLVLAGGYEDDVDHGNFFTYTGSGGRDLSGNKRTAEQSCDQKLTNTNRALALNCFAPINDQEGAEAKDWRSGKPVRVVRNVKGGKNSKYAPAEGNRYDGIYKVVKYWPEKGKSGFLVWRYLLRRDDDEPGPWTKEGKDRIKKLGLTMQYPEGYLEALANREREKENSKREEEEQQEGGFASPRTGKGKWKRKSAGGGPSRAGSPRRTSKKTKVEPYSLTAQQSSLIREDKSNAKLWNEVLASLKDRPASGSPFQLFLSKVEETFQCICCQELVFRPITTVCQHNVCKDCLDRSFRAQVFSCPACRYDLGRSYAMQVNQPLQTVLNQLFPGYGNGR
# TDP2 confirm: confirmation of human TDP2 inhibitors; shares compounds with TDP2 inh; recombinant human TDP2, absorbance read-out; inhibition, % at 12.8 µM; hit rate 22% among 1,100; AID 743263; in the data active = inhibition above about 25%;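 also: 0% = vehicle with enzyme and 100% = no enzyme buffer only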
# IN multimer act: HIV-1 integrase multimerization activation, counter-screen; shares compounds with LEDGF integ inh; TR-FRET HIV-1 integrase multimerization, biochemical; activation, % at 7.7 µM; hit rate 17% among 2,000; in the data active = activation above about 8.9%
# TRFRET interf: optically interferes with TR-FRET readout in LEDGF counter-screen | TR-FRET optical interference counterscreen, HIV-1 IN multimerization | shares compounds with LEDGF integ inh | 2,000 tested, under 10 active | inhibition, % at 7.7 µM | AID 1053135;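 active = inhibition above the mean over all tested compounds plus 3 SD, which no compound reached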;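 also: 0% = integrase with antibodies and DMSO and 100% = antibodies without integrase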
# IN-LEDGF confirm: LEDGF/p75-dependent HIV-1 integration inhibition, confirmation; shares compounds with LEDGF integ inh; TR-FRET LEDGF/p75-dependent HIV-1 integration, biochemical; inhibition, % at 3.7 µM; hit rate 36% among 2,000; AID 1053136; in the data active = inhibition above about 14%
# Starred values were filed as active, the others as inactive; / = no result shown. Most compounds without a hit are left out; they make up all but 1.9% or so of the library.
SMILES,LEDGF integ inh,Rin1-Abl PPI inh,TDP2 inh,MBD2 inh,UHRF1 MBD2 ctr,TDP2 confirm,IN multimer act,TRFRET interf,IN-LEDGF confirm
Cc1cc(CN(Nc2ccccc2)c2ccccc2)cc(C)n1,3,1,-2,4,2,/,/,/,/
Cc1nnc(N/N=C/c2ccc([N+](=O)[O-])cc2)n1N,79*,1,55*,-2,19,0,1,-4,-3
CC1OC2CC(=O)OC2C2=C1C(=O)c1c(O)cccc1C2=O (configuration not stated),19*,3,42*,-2,18,44*,-1,3,41*
Cc1ccccc1CS(=O)(=O)Cc1ccc(C(=O)Nc2ccc(F)cc2)o1,5,/,-8,0,2,/,/,/,/
COC(=O)c1cc(C)[nH]c2c(C)cc3nc4ccccc4c3c12,-3,4,5,1,0,/,/,/,/
CN(C)c1ccc2nc3ccc(=O)cc-3sc2c1,73*,14*,31*,12,55*,13,85*,-303,82*
CCOC(=O)c1sc(NC(=O)C2CC(=O)N(c3ccc(C)cc3)C2)nc1C (configuration not stated),3,4,-10,-1,2,/,/,/,/
Cc1nnc(N/N=C\c2ccc(-c3cccc(C(=O)O)c3)o2)n1N,53*,2,59*,-5,6,8,5,-19,0
COc1ccc(CNC(=O)CSc2nnc3c(n2)[nH]c2ccc(OC)cc23)cc1,5,0,13,-5,-1,/,/,/,/
CC(=O)N1CCn2c3c(c(=O)c4cc(C)ccc42)CCC31 (configuration not stated),20*,0,34*,-7,-1,50*,0,-1,23*
C/C(=N\OCc1ccc(C#N)cc1)c1ccc(S(=O)(=O)N(C)C)cc1,-4,-2,1,-2,0,/,/,/,/
COC(=O)c1cccc(-n2nnnc2SCC(=O)Nc2nc3c(s2)CCCC3)c1,2,-1,48*,5,2,-2,/,/,/
CC(C)NC(=O)c1onc(CSc2ccc(F)cc2)c1C(=O)NC(C)C,1,1,-3,0,0,/,/,/,/
CC(=O)OC[C@]12CC[C@H]3[C@@](C)(CC[C@H]4C(C)(C)CCC[C@]34C)[C@@H]1CC(C1=CC(=O)OC1O)O2 (some centres not stated),20*,3,0,5,4,/,-3,13,63*
Cc1ccc(NC2=C(N3CCCCC3)C(=O)c3ccccc3C2=O)cc1,17*,0,56*,-2,14,61*,1,-4,38*
COc1cc(NS(=O)(=O)c2ccc(-n3cccn3)cc2)cc(OC)c1,/,1,/,/,/,/,/,/,/
Cc1noc(/C=C/N(C)C)c1S(=O)(=O)N1CCCC(C(=O)NCc2cccs2)C1 (configuration not stated),17*,1,4,-3,-1,/,0,-2,-6
Cn1c(NC(=O)c2ccccc2)nc(Cc2ccccc2)c1-c1ccccc1,23*,/,-5,-6,1,/,1,-3,31*
Nn1cnnc1N/N=C/c1cccc(Cl)c1Cl,56*,-2,75*,2,7,-3,1,-3,-2
C=CCNC(=O)C1CCN(c2cncnc2)CC1,5,/,4,4,1,/,/,/,/
COC(=O)c1cccc(C(=O)N2CCCC(C(=O)c3cccc(OC(C)C)c3)C2)c1 (configuration not stated),13,1,28*,7,20,7,/,/,/
Cc1nnc(N/N=C/c2cc([N+](=O)[O-])c(N3CCC(C)CC3)cc2N2CCC(C)CC2)n1N,52*,-3,53*,-6,3,-14,2,-5,-2
COc1cccc(-c2nc(CS(=O)(=O)CC(=O)NC3CCCCC3C)c(C)o2)c1 (configuration not stated),-1,1,11,-4,0,/,/,/,/
CC(C)C[C@H]1COc2cc(Br)ccc2S(=O)(=O)N1,-3,-1,10,1,-2,/,/,/,/
CC1=CC(=O)C(C2CCCCC2)=C/C1=N\OS(=O)(=O)c1ccccc1,1,/,13,-9,-1,/,/,/,/
SMILES,LEDGF integ inh,Rin1-Abl PPI inh,TDP2 inh,MBD2 inh,UHRF1 MBD2 ctr,TDP2 confirm,IN multimer act,TRFRET interf,IN-LEDGF confirm
CC(=O)Nc1ccc(NC(=O)c2c([N+](=O)[O-])cnn2C)cc1,-1,0,-2,-1,-4,/,/,/,/
O=C(CCCCCN1C(=O)C2C3C=CC(C3)C2C1=O)Nc1ccc(Cl)cc1 (configuration not stated),-1,/,1,-10,-1,/,/,/,/
COc1cc(NC(=O)C2CCCN(S(=O)(=O)c3ccc(C)c(C)c3)C2)cc(OC)c1 (configuration not stated),1,/,8,3,3,/,/,/,/
Nn1cnnc1N/N=C/c1ccc(F)cc1,65*,4,64*,5,6,-5,-1,2,-6
Cc1ccccc1CNC(=O)C1C2C=CC3(CN(Cc4ccccc4)C(=O)C13)O2 (configuration not stated),3,/,3,4,0,/,/,/,/
O=C(c1cc(COc2cccc3cnccc23)on1)N1CCC(c2ccccc2Cl)C1 (configuration not stated),1,-2,25*,-4,-3,0,/,/,/
CCc1nn2c(N3CCOCC3)cc(C)nc2c1-c1ccccc1,-1,1,-1,-5,0,/,/,/,/
Cc1ccccc1N(C)C(=O)Cn1nnc(-c2ccccc2F)n1,0,/,-1,2,4,/,/,/,/
Cc1noc(C)c1NC(=O)Nc1ccc2c(c1)C(=O)N([C@@H](C)CO)C[C@@H](C)[C@H](CN(C)S(=O)(=O)c1ccc(F)cc1)OCCCC[C@H](C)O2,-3,/,3,1,1,/,/,/,/
CC1=C(C(=O)N(C)C)CC(CC(=O)NCCc2ccccn2)C(=O)N1Cc1ccc(F)cc1 (configuration not stated),4,-1,1,6,19,/,/,/,/
Cc1nc2ccc(C(=O)N3CCN(C(=O)OCc4ccccc4)CC3)cc2n1C1CCCC1,2,/,6,2,-1,/,/,/,/
N#CC1=C(N)Oc2cc(N)ccc2C1c1ccc(F)cc1 (configuration not stated),23*,0,-10,-7,-4,/,1,-6,1
CC1OC(Nc2cccc3ccccc23)C(O)C(O)C1O (configuration not stated),36*,8,34*,-8,-5,14,3,-13,5
Cc1ccc(Cn2cc(COC(=O)Nc3ccc(F)cc3)nn2)cc1,3,/,2,-1,3,/,/,/,/
COc1c(-c2ccc(O)c(O)c2)oc2cc(O)cc(O)c2c1=O,16*,0,1,-2,-1,/,9.3*,-33,72*
CCNCc1ccccc1OCc1ccccc1,0,-1,6,1,1,/,/,/,/
